pIC50, pKd: −log10 of the molar value. One block for each compound: values may come before it. Active and inactive are the calls of the source. The rule behind the calls is not given here. Starred links: 1 amine or outer side, 2 acyl side, 3 side chain; linkers in the order of their positions; H or OH if unused. Positions of bridges follow the written chain, without caps; N, C: chain ends. Non-standard residues stand in square brackets, D forms with d. Residues, ends and D or L forms follow the SMILES beside them. ξ: configuration not given here. *: point of attachment. NMeW = CN[C@@H](Cc1c[nH]c2ccccc12)C(=O)O; NH(CH2CH2O)2(CH2)6Cl = ClCCCCCCOCCOCCN*; Ala(2-furyl) = N[C@@H](Cc1ccco1)C(=O)O; NMeY = CN[C@@H](Cc1ccc(O)cc1)C(=O)O; Suc = O=C(CCC(=O)[*:2])[*:1]; hLeu = CC(C)CC[C@H](N)C(=O)O; ξhLeu = CC(C)CCC(N)C(=O)O; NMeA = CN[C@@H](C)C(=O)O; Nle = CCCC[C@H](N)C(=O)O
Legend:
[1] = target: T1, Calcium and integrin-binding protein 1 (Homo sapiens, UniProt Q99828); assay: Displacement of Alexa Fluor 647 labelled UNC10245092 peptide from CIB1 (unknown origin) preincubated for 20 mins followed by Alexa-CIB1 phage peptide addition and measured after 20 to 30 mins by TR-FRET assay
T1 sequence (Q99828 whole entry): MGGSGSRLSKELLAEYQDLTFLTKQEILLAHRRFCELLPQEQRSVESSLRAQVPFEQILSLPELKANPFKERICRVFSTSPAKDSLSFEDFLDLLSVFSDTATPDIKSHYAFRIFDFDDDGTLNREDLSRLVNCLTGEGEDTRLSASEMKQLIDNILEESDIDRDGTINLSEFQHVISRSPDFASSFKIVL

[2] = Cytotoxicity against human MDA-MB-231 cells assessed as cell death at 30 uM incubated for 24 hrs by trypan blue assay; assay type: cell-based; settings: mda-mb-231, 24 h
MDA-MB-468 = assay: Cytotoxicity against human MDA-MB-468 cells assessed as cell death at 30 uM incubated for 24 hrs by trypan blue assay; assay type: functional
[3] = Stability in human MDA-MB-468 cell lysates assessed as compound remaining at 150 uM after 24 hrs by LCMS method; assay type: ADME, subcellular; settings: read-out: Stabilty
How it was run: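 Peptides were incubated in MDA-MB-468 cell lysates at 37 °C.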

[4] = target: T2, Calcium and integrin-binding protein 1 (Homo sapiens) (UniProt Q99828); assay: Inhibition of CIB1 in human MDA-MB-468 cells assessed as reduction in ERK activity after 6 to 24 hrs by Western blotting analysis; assay type: cell-based; settings: time 6-24 hrs
T2 sequence (whole entry): T1 sequence (Q99828 whole entry)
How it was run: (§1)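 Cells were treated with peptide for 6 h and for 24 h alongside a DMSO vehicle control. Lysates were then immunoblotted for phospho-AKT, phospho-ERK and CIB1, and the levels were compared with the DMSO-treated cells.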

[5] = target: T1, Calcium and integrin-binding protein 1; assay: Binding affinity to full length CIB1 (unknown origin) at 300 uM by isothermal titration calorimetry
[6] = target: T2, Calcium and integrin-binding protein 1 (Homo sapiens); assay: Inhibition of CIB1 in human MDA-MB-468 cells assessed as reduction in AKT activity after 6 to 24 hrs by Western blotting analysis; assay type: cell-based; settings: time 6-24 hrs; how it was run: as §1
[7] = target: T2, Calcium and integrin-binding protein 1 (Homo sapiens); assay: Inhibition of CIB1 in human MDA-MB-231 cells assessed as reduction in CIB1 level after 6 hrs by Western blotting analysis; assay type: cell-based; how it was run: as §1
[8] = target: T2, Calcium and integrin-binding protein 1 (Homo sapiens); assay: Inhibition of CIB1 in human MDA-MB-468 cells assessed as reduction in CIB1 level after 6 hrs by Western blotting analysis; assay type: cell-based; how it was run: as §1
[9] = target: T2, Calcium and integrin-binding protein 1 (Homo sapiens); assay: Inhibition of CIB1 in human MDA-MB-231 cells assessed as reduction in ERK activity after 6 to 24 hrs by Western blotting analysis; assay type: cell-based; settings: time 6-24 hrs; how it was run: as §1
[10] = target: T2, Calcium and integrin-binding protein 1 (Homo sapiens); assay: Inhibition of CIB1 in human MDA-MB-231 cells assessed as reduction in AKT activity after 6 to 24 hrs by Western blotting analysis; assay type: cell-based; settings: time 6-24 hrs; how it was run: as §1
[11] = target: T2, Calcium and integrin-binding protein 1 (Homo sapiens); assay: Inhibition of CIB1 in human MDA-MB-231 cells assessed as reduction in pAKT level after 6 to 24 hrs by Western blotting analysis; assay type: cell-based; settings: time 6-24 hrs; how it was run: as §1
[12] = target: T2, Calcium and integrin-binding protein 1 (Homo sapiens); assay: Inhibition of CIB1 in human MDA-MB-468 cells assessed as reduction in pERK level after 6 to 24 hrs by Western blotting analysis; assay type: cell-based; settings: time 6-24 hrs; how it was run: as §1
[13] = target: T2, Calcium and integrin-binding protein 1 (Homo sapiens); assay: Inhibition of CIB1 in human MDA-MB-231 cells assessed as reduction in pERK level after 6 to 24 hrs by Western blotting analysis; assay type: cell-based; settings: time 6-24 hrs; how it was run: as §1
[14] = target: T2, Calcium and integrin-binding protein 1 (Homo sapiens); assay: Inhibition of CIB1 in human MDA-MB-468 cells assessed as reduction in pAKT level after 6 to 24 hrs by Western blotting analysis; assay type: cell-based; settings: time 6-24 hrs; how it was run: as §1

Compound: CC[C@H](C)[C@@H]1NC(=O)[C@H](CC(C)C)NC(=O)[C@H](Cc2c[nH]c3ccccc23)NC(=O)[C@H](Cc2ccc(O)cc2)NC(=O)[C@@H]2CCCN2C(=O)[C@H](CCC(N)=O)NC(=O)[C@H](C)NC(=O)[C@H](Cc2ccc(O)cc2)NC(=O)CSC[C@@H](C(N)=O)NC(=O)[C@H](Cc2c[nH]c3ccccc23)NC(=O)[C@H](CC(N)=O)NC1=O ({CH2CO}-YAQPYWLINWC-NH2; thioether N-11)
pIC50 [1]: 8.05
Activity [2]: 1.5%
Activity (MDA-MB-468): 2.7%
remaining at 24 h, 150 µM [3]: 21.9%

Compound: CC[C@H](C)[C@@H]1NC(=O)[C@H](CC(C)C)NC(=O)[C@H](Cc2c[nH]c3ccccc23)NC(=O)[C@H](Cc2ccc(O)cc2)NC(=O)[C@@H]2CCCN2C(=O)[C@H](CCC(N)=O)NC(=O)[C@H](CCCCN)NC(=O)[C@H](Cc2ccc(O)cc2)NC(=O)CSC[C@@H](C(N)=O)NC(=O)[C@H](Cc2c[nH]c3ccccc23)NC(=O)[C@H](CC(N)=O)NC1=O ({CH2CO}-YKQPYWLINWC-NH2; thioether N-11)
inhibition [4]: inactive
pKd [5]: 8.22
pIC50 [1]: 7.92
inhibition [6]: inactive
Activity [2]: 2%
Activity (MDA-MB-468): 2.7%
inhibition [7]: inactive
remaining at 24 h, 150 µM [3]: 48.6%
inhibition [8]: inactive
inhibition [9]: inactive
inhibition [10]: inactive

pIC50 [1]: 6.72
Compound: CC[C@H](C)[C@@H]1NC(=O)[C@H](CC(C)C)NC(=O)[C@H](Cc2c[nH]c3ccccc23)N(C)C(=O)[C@H](Cc2ccc(O)cc2)NC(=O)[C@@H]2CCCN2C(=O)C(CCC(C)C)NC(=O)[C@H](C)N(C)C(=O)[C@H](Cc2ccc(O)cc2)NC(=O)CSC[C@@H](C(N)=O)NC(=O)[C@H](Cc2c[nH]c3ccccc23)NC(=O)[C@H](CC(N)=O)NC1=O (stereo partly specified) ({CH2CO}-Y[NMeA][ξhLeu]PY[NMeW]LINWC-NH2; thioether N-11)

Compound: CCCC[C@@H]1NC(=O)[C@H](Cc2ccc(O)cc2)NC(=O)CSC[C@@H](C(N)=O)NC(=O)[C@H](Cc2c[nH]c3ccccc23)NC(=O)[C@H](CC(C)C)NC(=O)[C@H]([C@@H](C)CC)NC(=O)[C@H](CC(C)C)NC(=O)[C@H](Cc2c[nH]c3ccccc23)NC(=O)[C@H](Cc2ccc(O)cc2)NC(=O)[C@@H]2CCCN2C(=O)[C@H](CCC(N)=O)NC1=O ({CH2CO}-Y[Nle]QPYWLILWC-NH2; thioether N-11)
pIC50 [1]: 7.23
Activity [2]: 1.1%
Activity (MDA-MB-468): 3.4%
remaining at 24 h, 150 µM [3]: 62.2%

pIC50 [1]: 5.82
Compound: CCCC[C@@H]1NC(=O)[C@H](Cc2ccc(O)cc2)NC(=O)CSC[C@@H](C(N)=O)NC(=O)[C@H](Cc2c[nH]c3ccccc23)NC(=O)[C@H](Cc2ccco2)NC(=O)[C@H]([C@@H](C)CC)NC(=O)[C@H](CC(C)C)NC(=O)[C@H](Cc2c[nH]c3ccccc23)NC(=O)[C@H](Cc2ccc(O)cc2)NC(=O)[C@@H]2CCCN2C(=O)[C@H](CCC(C)C)NC1=O ({CH2CO}-Y[Nle][hLeu]PYWLI[Ala(2-furyl)]WC-NH2; thioether N-11)

pIC50 [1]: 5.74
Compound: CC[C@H](C)[C@@H]1NC(=O)[C@H](CC(C)C)NC(=O)[C@H](Cc2c[nH]c3ccccc23)NC(=O)[C@H](Cc2ccc(O)cc2)N(C)C(=O)[C@@H]2CCCN2C(=O)[C@H](CCC(C)C)NC(=O)[C@H](C)NC(=O)[C@H](Cc2ccc(O)cc2)N(C)C(=O)CSC[C@@H](C(N)=O)NC(=O)[C@H](Cc2c[nH]c3ccccc23)NC(=O)[C@H](CC(N)=O)NC1=O ({CH2CO}-[NMeY]A[hLeu]P[NMeY]WLINWC-NH2; thioether N-11)

Compound: CSCC[C@H](NC(=O)[C@H](C)NC(=O)CNC(=O)[C@H](Cc1ccc(O)cc1)NC(=O)[C@H](Cc1c[nH]c2ccccc12)NC(=O)[C@H](Cc1ccccc1)NC(=O)[C@H](CO)NC(=O)CNC(=O)CNC(=O)[C@H](CC(=O)O)NC(=O)[C@H](CCC(=O)O)NC(=O)CCC(=O)NCCOCCOCCCCCCCl)C(=O)N[C@@H](CCCCN)C(=O)N[C@@H](C)C(=O)N[C@@H](CC(C)C)C(=O)N[C@@H](Cc1ccc(O)cc1)C(=O)NCC(N)=O ({NH(CH2CH2O)2(CH2)6Cl-Suc}-EDGGSFWYGAMKALYG-NH2)
pKd [5]: 7.53
pIC50 [1]: 7.34
Activity [2]: 9.5%
Activity (MDA-MB-468): 1.7%

Compound: CSCC[C@H](NC(=O)[C@H](C)NC(=O)CNC(=O)[C@H](Cc1ccc(O)cc1)NC(=O)[C@H](C)NC(=O)[C@H](Cc1ccccc1)NC(=O)[C@H](CO)NC(=O)CNC(=O)CNC(=O)[C@H](CC(=O)O)NC(=O)[C@H](CCC(=O)O)NC(=O)[C@H](CCC(N)=O)NC(=O)[C@@H]1CCCN1C(=O)[C@H](CCCNC(=N)N)NC(=O)[C@H](CCCNC(=N)N)NC(=O)[C@H](CCCNC(=N)N)NC(=O)[C@H](CCC(N)=O)NC(=O)[C@H](CCCNC(=N)N)NC(=O)[C@H](CCCNC(=N)N)NC(=O)[C@H](CCCCN)NC(=O)[C@H](CCCCN)NC(=O)[C@H](CCCNC(=N)N)NC(=O)CNC(=O)CCC(=O)NCCOCCOCCCCCCCl)C(=O)N[C@@H](CCCCN)C(=O)N[C@@H](C)C(=O)N[C@@H](CC(C)C)C(=O)N[C@@H](C)C(=O)NCC(N)=O ({NH(CH2CH2O)2(CH2)6Cl-Suc}-GRKKRRQRRRPQEDGGSFAYGAMKALAG-NH2)
pIC50 [1]: < 5.00
Activity [2]: 1.9%
Activity (MDA-MB-468): 1.1%
remaining at 24 h, 150 µM [3]: 0%

Compound: CSCC[C@H](NC(=O)[C@H](C)NC(=O)CNC(=O)[C@H](Cc1ccc(O)cc1)NC(=O)[C@H](Cc1c[nH]c2ccccc12)NC(=O)[C@H](Cc1ccccc1)NC(=O)[C@H](CO)NC(=O)CNC(=O)CNC(=O)[C@H](CC(=O)O)NC(=O)[C@H](CCC(=O)O)NC(=O)[C@H](CCC(N)=O)NC(=O)[C@@H]1CCCN1C(=O)[C@H](CCCNC(=N)N)NC(=O)[C@H](CCCNC(=N)N)NC(=O)[C@H](CCCNC(=N)N)NC(=O)[C@H](CCC(N)=O)NC(=O)[C@H](CCCNC(=N)N)NC(=O)[C@H](CCCNC(=N)N)NC(=O)[C@H](CCCCN)NC(=O)[C@H](CCCCN)NC(=O)[C@H](CCCNC(=N)N)NC(=O)CNC(=O)CCC(=O)NCCOCCOCCCCCCCl)C(=O)N[C@@H](CCCCN)C(=O)N[C@@H](C)C(=O)N[C@@H](CC(C)C)C(=O)N[C@@H](Cc1ccc(O)cc1)C(=O)NCC(N)=O ({NH(CH2CH2O)2(CH2)6Cl-Suc}-GRKKRRQRRRPQEDGGSFWYGAMKALYG-NH2)
inhibition [11]: Active
pIC50 [1]: 6.82
inhibition [12]: Active
Activity [2]: 9.6%
inhibition [13]: Active
Activity (MDA-MB-468): 57.1%
inhibition [14]: Active
inhibition [7]: Active
remaining at 24 h, 150 µM [3]: 0%
inhibition [8]: Active

pIC50 [1]: < 5.00
Compound: Ac-YKQPYWLINWA-NH2
